Measured values from the array DNA melting data of Ke et al. (doi:10.1101/2024.01.08.574731).

Tests used:
[1] = folding enthalpy; higher = less favourable; fluorescence melt of hairpins on a sequencing array, two-state fit; conditions: sodium 0.088 M
Method in brief: (§1)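 Two-state fits, bootstrapped, provided melting temperature and folding enthalpy from Cy3 fluorescence normalised to pre-quench Cy3 and to control constructs. Library hairpins with annealed Cy3 and quencher oligos were imaged on a sequenced MiSeq flow cell in 50 mM Na-HEPES pH 8.0, 25 mM NaCl, at 2.5 °C intervals up to 60 °C. Four replicates were combined with inverse-variance weighting. A 9.35 °C upward shift was applied to fitted temperatures to match UV melts.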

[2] = melting temperature; fluorescence melt of hairpins on a sequencing array, two-state fit, raised by 9.35 °C to match UV melts; conditions: sodium 0.088 M
Method in brief: as §1

Sequence | folding enthalpy [1] [kcal/mol] | Tm [2] [°C]
GATCACCTATGTGATC ((((((....)))))) | -40.1 | 57.1
GCAGGCGAAAGCCGGTGC ((((((....)))..))) | -14.5 | 53.8
GTACGGGGAAACCCGTGC (.(((((....))))).) | -26.9 | 55.6
GCCTATGAAAATAGGC ((((((....)))))) | -34 | 58.9
GTTTTTGGAAACAAAAAC (((((((....))))))) | -41.9 | 51.5
GTCTTGTCGAAAGACGAC (((..(((....)))))) | -18.1 | 50.4
GCTACGGGAAACTGTGGC ((.((.(....).)).)) | -30.7 | 41.1
GCACTTTCGAAAGAATGC (((..(((....)))))) | -14.6 | 33.2
GGCTGCGAAAGCAGAGCC ((((((....)))..))) | -16.3 | 60.1
GGTCGTGCGAAAGCAACC (((..(((....)))))) | -8.03 | 27.6
GATCACTATTGTGATC ((((((....)))))) | -37.8 | 58.3
GATCCCAGTTGGGATC ((((((....)))))) | -42 | 61.2
GGTGCCGAAAGGCGGACC ((((((....)))..))) | -13.9 | 45.7
GTTGGCGAAAGCCTAAAC ((((((....)))..))) | -8.68 | 30.7
GCCCGTGGAAACACGGAC (.(((((....))))).) | -14.5 | 50.2
GATCTGCCGCCAGATC ((((((....)))))) | -31.9 | 51.4
GACAACGGAAACATTGTC (((((.(....).))))) | -26.3 | 34.6
GCACCCGAAAGGGTTTGC ((((((....)))..))) | -13.2 | 41.6
GCTGGGCGAAAGCCAGGC ((..(((....)))..)) | -17.7 | 59.6
GCACATGGAAACGTGTGC (((((.(....).))))) | -45.2 | 55.5
GCATACCGAAAGGTGTGC (((.(((....))).))) | -43.2 | 63.3
GTGTTCCGAAAGGATCAC (((.(((....))).))) | -34.4 | 51.5
GCAGTGGGAAACCGTTGC (((..((....))..))) | -19.4 | 38.1

Sequence | folding enthalpy [1] [kcal/mol] | Tm [2] [°C]
GTTCAAGGAAACTTGAAC (((((((....))))))) | -46.1 | 53.9
GCGATTCGAAAGAAACGC (((.(((....))).))) | -47.3 | 55.7
GCCTCGCGAAAGCGTAGC ((..(((....)))..)) | -11.8 | 44
GCAATCGAAAGATATGC ((((((....))).))) | -21.1 | 36.3
GATCGAAGCTTCGATC ((((((....)))))) | -49.6 | 56.5
GATCAGCTTGCTGATC ((((((....)))))) | -47.5 | 68.8
GGTCTGTCGAAAGACACC (((..(((....)))))) | -11.4 | 30.5
TTTGTGAAAACAAA (((((....))))) | -12.6 | 35.6
GCATTCGAAAGAATCTGC ((((((....)))..))) | -21.5 | 34.5
GTCCGGCGAAAGCCCGAC (((.(((....))).))) | -20.1 | 45.2
GCAGAAGGAAACTTCTAC (.(((((....))))).) | -11.7 | 27.8
GTCGCAGCGAAAGCTGAC (((..(((....)))))) | -9.2 | 37.1
GCGACGTATCGC ((((....)))) | -14.6 | 50.5
GGGGGCGAAAGCCGGCCC ((((((....)))..))) | -14.3 | 48
CGTACGGAAACGTTACG ((((((....))).))) | -30.6 | 46.1
GGGTTCCGAAAGGACCC (((.(((....)))))) | -31.6 | 58.1
GATCGTGTCAACGATC ((((((....)))))) | -39 | 67.6
GCTGAGCGAAAGCTAAGC (((.(((....))).))) | -50.4 | 56.1
GTACTTCGAAAGAATAC (((.(((....)))))) | -7.86 | 25.9
GATGTAGGAAACTACGTC ((.((((....)))).)) | -23.4 | 44.8
GATCGCAATAGCGATC ((((((....)))))) | -26 | 68.4
GTTCGCGAAAGCGCAAAC ((((((....)))..))) | -7.42 | 29
GCTTCTGGAAACAAAAGC ((((.((....)).)))) | -13.1 | 28.8

Sequence | folding enthalpy [1] [kcal/mol] | Tm [2] [°C]
GCCCTAGGAAACCAGGGC (((((.(....).))))) | -47 | 52.5
GCAGCGCGAAAGCTCTGC ((((.((....)).)))) | -31.9 | 62
GATCTGCGACAGATC ((((((...)))))) | -26.2 | 47.3
GGTGCCGAAAGGCGAACC ((((((....)))..))) | -15 | 46.9
GGCGGGGGAAACCCCACC ((.((((....)))).)) | -27.7 | 56.1
GTCCAGGGAAACCTGAAC ((.((((....)))).)) | -19.5 | 35.9
GATCTTATGCAAGATC ((((((....)))))) | -36.5 | 43
GCGTGGCGAAAGCGATGC ((.(.((....)).).)) | -25.3 | 55.7
CGCGCGGAAACGCAAGCG ((((((....)))..))) | -34 | 56.8
GGCCACTCGAAAGAGGCC (((..(((....)))))) | -27.7 | 52.3
GTGTTCGGAAACGAACAC (((((((....))))))) | -36.3 | 67.9
GGCGCAGGAAACCACGCC ((((..(....)..)))) | -35.3 | 47.3
GATCCATCATGGATC ((((((...)))))) | -32.5 | 52.5
GAGCCGCCGAAAGGCCTC (((..(((....)))))) | -8.95 | 33.1
GAAGGCGAAAGCCTATTC ((((((....)))..))) | -8.36 | 32.1
AAGCTGAAAAGCTT (((((....))))) | -21.1 | 49.3
GATCCACGGGTGGATC ((((((....)))))) | -39.6 | 58.8
GATCATGATATGATC ((((((...)))))) | -31.3 | 48.4
GCGATGCGAAAGCACGGC ((..(((....)))..)) | -16.5 | 51.2
GATGACGCGAAAGCGATC (((..(((....)))))) | -8.64 | 35
GATCCGCTCACGGATC ((((((....)))))) | -41.3 | 63.3
GCTCTAGGAAACCAGAGC (((((.(....).))))) | -31.4 | 44
GGATTTGAAAAAATCC ((((((....)))))) | -34.7 | 49.6

Sequence | folding enthalpy [1] [kcal/mol] | Tm [2] [°C]
GATCTACAGCTAGATC ((((((....)))))) | -31.8 | 35.1
AGCGAGAAATCGCT (((((....))))) | -20.7 | 53.7
GCGAAGCGAAAGCTCGGC ((..(((....)))..)) | -8.3 | 43.5
GCCATCCGAAAGGAGGC (((.(((....)))))) | -22.8 | 57.6
GAGTGACCGAAAGGTCTC (((..(((....)))))) | -9.86 | 35
CGCCGCGGAAACGCTGCG (((.(((....))).))) | -37.6 | 57.6
GTTAATGGAAACGTTAAC (((((.(....).))))) | -29.2 | 35.7
GCTGGCGAAAGCCGAGC ((((((....))).))) | -23.5 | 65.3
GCGTTACGAAAGTACCGC (((.(((....))).))) | -31.3 | 53.7
GCATTGACGAAAGTCTGC (((..(((....)))))) | -16.5 | 38.9
GATCATATGTATGATC ((((((....)))))) | -41.6 | 48.6
GTTGGTCCGAAAGGAAAC (((..(((....)))))) | -23.4 | 36.9
GCTCCCCGAAAGGGTAGC (((.(((....))).))) | -21.7 | 54
GATCATTCCCATGATC ((((((....)))))) | -42.6 | 46.8
GATCGATCTGTCGATC ((((((....)))))) | -45.2 | 53.1
GATCCATACGTGGATC ((((((....)))))) | -51 | 54.5
GATCGTGTACACGATC ((((((....)))))) | -51.3 | 63.6
GCTTATCGAAAGATGAGC (((.(((....))).))) | -54.6 | 50.6
GATCAGGTCGCTGATC ((((((....)))))) | -43 | 53.3
GCACCACCGAAAGGTTGC (((..(((....)))))) | -15.9 | 39.5
GGTTACGAAAGTAGACC ((((((....))).))) | -25.3 | 41.4
GACTGGCCGAAAGGCGTC (((..(((....)))))) | -11.8 | 50.8
GATCAAATGCTTGATC ((((((....)))))) | -29.6 | 41.5
